Results published in ChEMBL document CHEMBL2396592, “Discovery of Dap-3 polymyxin analogues for the treatment of multidrug-resistant Gram-negative nosocomial infections” (J Med Chem, 2013).
Values after ≈ are worked out from the molar mass of the structure shown. *1 amine or outer side, *2 acyl side, *3 side chain or, on linkers, in order; H or OH if unused. Where a SMILES comes first, the peptide text is derived from it. Bridges are numbered along the chain shown (N, C = ends). [ ]: non-standard residue; d: D form. The star is where a group is joined. Benzoyl(3-Ph) = O=C(c1cccc(-c2ccccc2)c1)*; Benzoyl(4-Ph) = O=C(c1ccc(-c2ccccc2)cc1)*; X7 = N#Cc1ccc(-c2cc(C(=O)*)ccc2Cl)cc1; X16 = COc1cc(C(=O)*)cc(-c2ccccc2)n1; X19 = O=C(c1ccnc(-c2cccc(Cl)c2)c1)*; X15 = N#Cc1ccc(C(=O)*)cc1-c1ccccc1; 2Naphthoyl = O=C(c1ccc2ccccc2c1)*; X10 = O=C(c1ccnc(-c2ccccc2Cl)c1)*; X2 = COc1ccc(C(=O)*)cc1-c1ccccc1; X14 = O=C(c1ccc(Oc2ccccc2)nc1)*; X3 = O=C(c1cncc(-c2ccccc2)c1)*; X18 = c1ccc(-c2cccc(N*)c2)cc1; X6 = CC[C@H](C)CCCCC(=O)*; Dab = NCC[C@H](N)C(=O)O; Dap = NC[C@H](N)C(=O)O; CO = O=C([*:1])[*:2]

What was measured:
[1] = test system: Pseudomonas aeruginosa; experiment: Bactericidal activity against polymyxin-resistant Pseudomonas aeruginosa clinical isolate 1646; type: functional
Summary of the method: (§1)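 Test strain PA-1646 is a P. aeruginosa isolate with a mutated PmrAB two-component system. The system is constitutively active, so the modified lipid A moiety is constantly expressed on the cell surface, giving a polymyxin-resistant phenotype.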

[2] = test system: Pseudomonas aeruginosa; experiment: Antibacterial activity against polymyxin-sensitive Pseudomonas aeruginosa 1401 assessed as growth inhibition by broth microdilution method; type: functional
Summary of the method: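 CLSI broth microdilution MIC against P. aeruginosa 1401 (PA01) and 1402 (UC12120), the two strains used in the mouse thigh model.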

[3] = Cytotoxicity against human RPTEC after 24 hrs by LDH assay; type: cell-based; conditions: RPTEC cells, read-out: TC50
Summary of the method: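 Primary human renal proximal tubule epithelial cells in REGM (EGF, hydrocortisone, epinephrine, insulin, T3, transferrin, gentamycin/amphotericin-B, FBS). After 72 h of growth at 37 °C, 5% CO2, cells were exposed for 24 h to aqueous compound at 100, 67, 44, 30, 20 and 13 μM. LDH release into the supernatant was measured by kit and TC50 (μM) derived, with PMB and PMBN as controls.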

[4] = test system: Acinetobacter baumannii; experiment: Antibacterial activity against polymyxin-sensitive Acinetobacter baumannii clinical isolate 3167 assessed as growth inhibition by broth microdilution method; type: functional
[5] = test system: Pseudomonas aeruginosa; experiment: Antibacterial activity against polymyxin-resistant Pseudomonas aeruginosa clinical isolate 1646 assessed as growth inhibition by broth microdilution method; type: functional; summary of the method: as §1
[6] = test system: Acinetobacter baumannii; experiment: Antibacterial activity against polymyxin-resistant Acinetobacter baumannii clinical isolate 1649 assessed as growth inhibition by broth microdilution method; type: functional
[7] = test system: Klebsiella pneumoniae; experiment: Antibacterial activity against polymyxin-sensitive ESBL-positive Klebsiella pneumoniae clinical isolate 3700 assessed as growth inhibition by broth microdilution method; type: functional
[8] = test system: Acinetobacter baumannii; experiment: Bactericidal activity against polymyxin-resistant Acinetobacter baumannii clinical isolate 1649; type: functional
[9] = test system: Escherichia coli; experiment: Antibacterial activity against polymyxin-sensitive Escherichia coli isolate 1 assessed as growth inhibition by broth microdilution method; type: functional

Compound | MBC [1] | MIC [2] | CC50 at 24 h [3] | MIC [4] | MIC [5] | MIC [6] | MIC [7] | MBC [8] | MIC [9]
CC(C)C[C@@H]1NC(=O)[C@@H](Cc2ccccc2)NC(=O)[C@H](CCN)NC(=O)[C@@H](NC(=O)[C@H](CN)NC(=O)[C@@H](NC(=O)[C@H](CCN)NC(=O)c2ccc(C#N)c(-c3ccccc3)c2)[C@@H](C)O)CCNC(=O)[C@H]([C@@H](C)O)NC(=O)[C@H](CCN)NC(=O)[C@H](CCN)NC1=O (X15-[Dab]T[Dap][Dab][Dab][dF]L[Dab][Dab]T; lactam 4-C) | 4 µg/mL (≈ 3.19 µM) | 0.25 µg/mL | 39 µM | 0.25 µg/mL | 2 µg/mL | 0.5 µg/mL | 0.25 µg/mL | 0.5 µg/mL (≈ 0.399 µM) | 0.125 µg/mL
COc1cc(C(=O)N[C@@H](CCN)C(=O)N[C@H](C(=O)N[C@@H](CN)C(=O)N[C@H]2CCNC(=O)[C@H]([C@@H](C)O)NC(=O)[C@H](CCN)NC(=O)[C@H](CCN)NC(=O)[C@H](CC(C)C)NC(=O)[C@@H](Cc3ccccc3)NC(=O)[C@H](CCN)NC2=O)[C@@H](C)O)cc(-c2ccccc2)n1 (X16-[Dab]T[Dap][Dab][Dab][dF]L[Dab][Dab]T; lactam 4-C) | 1 µg/mL (≈ 0.793 µM) | 0.5 µg/mL | 24 µM | 0.5 µg/mL | 1 µg/mL | 4 µg/mL | 0.25 µg/mL | 4 µg/mL (≈ 3.17 µM) | 0.25 µg/mL
COc1ccc(C(=O)N[C@@H](CCN)C(=O)N[C@H](C(=O)N[C@@H](CN)C(=O)N[C@H]2CCNC(=O)[C@H]([C@@H](C)O)NC(=O)[C@H](CCN)NC(=O)[C@H](CCN)NC(=O)[C@H](CC(C)C)NC(=O)[C@@H](Cc3ccccc3)NC(=O)[C@H](CCN)NC2=O)[C@@H](C)O)cc1-c1ccccc1 (X2-[Dab]T[Dap][Dab][Dab][dF]L[Dab][Dab]T; lactam 4-C) | 2 µg/mL (≈ 1.59 µM) | 0.5 µg/mL | 27 µM | 0.5 µg/mL | 1 µg/mL | 2 µg/mL | 0.25 µg/mL | 2 µg/mL (≈ 1.59 µM) | 0.25 µg/mL
CC(C)C[C@@H]1NC(=O)[C@@H](Cc2ccccc2)NC(=O)[C@H](CCN)NC(=O)[C@@H](NC(=O)[C@H](CN)NC(=O)[C@@H](NC(=O)[C@H](CCN)NC(=O)c2ccnc(-c3cccc(Cl)c3)c2)[C@@H](C)O)CCNC(=O)[C@H]([C@@H](C)O)NC(=O)[C@H](CCN)NC(=O)[C@H](CCN)NC1=O (X19-[Dab]T[Dap][Dab][Dab][dF]L[Dab][Dab]T; lactam 4-C) | 1 µg/mL (≈ 0.791 µM) | 0.5 µg/mL | 34 µM | 0.25 µg/mL | 1 µg/mL | 0.5 µg/mL | 0.5 µg/mL | 0.5 µg/mL (≈ 0.395 µM) | 0.125 µg/mL
CC(C)C[C@@H]1NC(=O)[C@@H](Cc2ccccc2)NC(=O)[C@H](CCN)NC(=O)[C@@H](NC(=O)[C@H](CN)NC(=O)[C@@H](NC(=O)[C@H](CCN)NC(=O)c2ccc(Oc3ccccc3)nc2)[C@@H](C)O)CCNC(=O)[C@H]([C@@H](C)O)NC(=O)[C@H](CCN)NC(=O)[C@H](CCN)NC1=O (X14-[Dab]T[Dap][Dab][Dab][dF]L[Dab][Dab]T; lactam 4-C) | 16 µg/mL (≈ 12.8 µM) | 1 µg/mL | 61 µM | 0.25 µg/mL | 4 µg/mL | 2 µg/mL | 0.25 µg/mL | 4 µg/mL (≈ 3.21 µM) | 0.25 µg/mL
CC(C)C[C@@H]1NC(=O)[C@@H](Cc2ccccc2)NC(=O)[C@H](CCN)NC(=O)[C@@H](NC(=O)[C@H](CN)NC(=O)[C@@H](NC(=O)[C@H](CCN)NC(=O)c2cccc(-c3ccccc3)c2)[C@@H](C)O)CCNC(=O)[C@H]([C@@H](C)O)NC(=O)[C@H](CCN)NC(=O)[C@H](CCN)NC1=O ({Benzoyl(3-Ph)}-[Dab]T[Dap][Dab][Dab][dF]L[Dab][Dab]T; lactam 4-C) | 2 µg/mL (≈ 1.63 µM) | 0.5 µg/mL | 21 µM | 0.25 µg/mL | 1 µg/mL | 2 µg/mL | 0.5 µg/mL | 2 µg/mL (≈ 1.63 µM) | 0.25 µg/mL
CC[C@H](C)CCCCC(=O)N[C@@H](CCN)C(=O)N[C@H](C(=O)N[C@@H](CCN)C(=O)N[C@H]1CCNC(=O)[C@H]([C@@H](C)O)NC(=O)[C@H](CCN)NC(=O)[C@H](CCN)NC(=O)[C@H](CC(C)C)NC(=O)[C@@H](Cc2ccccc2)NC(=O)[C@H](CCN)NC1=O)[C@@H](C)O (X6-[Dab]T[Dab][Dab][Dab][dF]L[Dab][Dab]T; lactam 4-C) | 16 µg/mL (≈ 13.3 µM) | 0.5 µg/mL | 27 µM | 0.25 µg/mL | 4 µg/mL | 4 µg/mL | 0.5 µg/mL | 4 µg/mL (≈ 3.32 µM) | 0.125 µg/mL
CC[C@H](C)CCCCC(=O)N[C@@H](CCN)C(=O)N[C@H](C(=O)N[C@@H](CN)C(=O)N[C@H]1CCNC(=O)[C@H]([C@@H](C)O)NC(=O)[C@H](CCN)NC(=O)[C@H](CCN)NC(=O)[C@H](CC(C)C)NC(=O)[C@@H](Cc2ccccc2)NC(=O)[C@H](CCN)NC1=O)[C@@H](C)O (X6-[Dab]T[Dap][Dab][Dab][dF]L[Dab][Dab]T; lactam 4-C) | 2 µg/mL (≈ 1.68 µM) | 0.5 µg/mL | 72 µM | 0.125 µg/mL | 1 µg/mL | 4 µg/mL | 0.125 µg/mL | 4 µg/mL (≈ 3.36 µM) | 0.125 µg/mL
CC(C)C[C@@H]1NC(=O)[C@@H](Cc2ccccc2)NC(=O)[C@H](CCN)NC(=O)[C@@H](NC(=O)[C@H](CN)NC(=O)[C@@H](NC(=O)[C@H](CCN)NC(=O)c2ccnc(-c3ccccc3Cl)c2)[C@@H](C)O)CCNC(=O)[C@H]([C@@H](C)O)NC(=O)[C@H](CCN)NC(=O)[C@H](CCN)NC1=O (X10-[Dab]T[Dap][Dab][Dab][dF]L[Dab][Dab]T; lactam 4-C) | 16 µg/mL (≈ 12.6 µM) | 0.5 µg/mL | 86 µM | 0.25 µg/mL | 4 µg/mL | 1 µg/mL | 0.25 µg/mL | 1 µg/mL (≈ 0.791 µM) | 0.125 µg/mL
CC(C)C[C@@H]1NC(=O)[C@@H](Cc2ccccc2)NC(=O)[C@H](CCN)NC(=O)[C@@H](NC(=O)[C@H](CN)NC(=O)[C@@H](NC(=O)[C@H](CCN)NC(=O)c2ccc(-c3ccccc3)cc2)[C@@H](C)O)CCNC(=O)[C@H]([C@@H](C)O)NC(=O)[C@H](CCN)NC(=O)[C@H](CCN)NC1=O ({Benzoyl(4-Ph)}-[Dab]T[Dap][Dab][Dab][dF]L[Dab][Dab]T; lactam 4-C) | 1 µg/mL (≈ 0.813 µM) | 0.5 µg/mL | 28 µM | 0.25 µg/mL | 0.5 µg/mL | 1 µg/mL | 0.25 µg/mL | 1 µg/mL (≈ 0.813 µM) | 0.25 µg/mL
CC(C)C[C@@H]1NC(=O)[C@@H](Cc2ccccc2)NC(=O)[C@H](CCN)NC(=O)[C@@H](NC(=O)[C@H](CN)NC(=O)[C@@H](NC(=O)[C@H](CCN)NC(=O)c2ccc3ccccc3c2)[C@@H](C)O)CCNC(=O)[C@H]([C@@H](C)O)NC(=O)[C@H](CCN)NC(=O)[C@H](CCN)NC1=O (2Naphthoyl-[Dab]T[Dap][Dab][Dab][dF]L[Dab][Dab]T; lactam 4-C) | 16 µg/mL (≈ 13.3 µM) | 0.5 µg/mL | 51 µM | 0.25 µg/mL | 4 µg/mL | 2 µg/mL | 0.125 µg/mL | 2 µg/mL (≈ 1.66 µM) | 0.125 µg/mL
CC(C)C[C@@H]1NC(=O)[C@@H](Cc2ccccc2)NC(=O)[C@H](CCN)NC(=O)[C@@H](NC(=O)[C@H](CN)NC(=O)[C@@H](NC(=O)[C@H](CCN)NC(=O)Nc2cccc(-c3ccccc3)c2)[C@@H](C)O)CCNC(=O)[C@H]([C@@H](C)O)NC(=O)[C@H](CCN)NC(=O)[C@H](CCN)NC1=O ({X18-CO}-[Dab]T[Dap][Dab][Dab][dF]L[Dab][Dab]T; lactam 4-C) | 1 µg/mL (≈ 0.804 µM) | 0.5 µg/mL | 15 µM | 0.25 µg/mL | 1 µg/mL | 4 µg/mL | 0.25 µg/mL | 4 µg/mL (≈ 3.21 µM) | 0.25 µg/mL
CC(C)C[C@@H]1NC(=O)[C@@H](Cc2ccccc2)NC(=O)[C@H](CCN)NC(=O)[C@@H](NC(=O)[C@H](CN)NC(=O)[C@@H](NC(=O)[C@H](CCN)NC(=O)c2ccc(Cl)c(-c3ccc(C#N)cc3)c2)[C@@H](C)O)CCNC(=O)[C@H]([C@@H](C)O)NC(=O)[C@H](CCN)NC(=O)[C@H](CCN)NC1=O (X7-[Dab]T[Dap][Dab][Dab][dF]L[Dab][Dab]T; lactam 4-C) | 4 µg/mL (≈ 3.1 µM) | 1 µg/mL | 20 µM | 0.5 µg/mL | 1 µg/mL | 4 µg/mL | 0.5 µg/mL | 4 µg/mL (≈ 3.1 µM) | 0.5 µg/mL
CC(C)C[C@@H]1NC(=O)[C@@H](Cc2ccccc2)NC(=O)[C@H](CCN)NC(=O)[C@@H](NC(=O)[C@H](CN)NC(=O)[C@@H](NC(=O)[C@H](CCN)NC(=O)c2cncc(-c3ccccc3)c2)[C@@H](C)O)CCNC(=O)[C@H]([C@@H](C)O)NC(=O)[C@H](CCN)NC(=O)[C@H](CCN)NC1=O (X3-[Dab]T[Dap][Dab][Dab][dF]L[Dab][Dab]T; lactam 4-C) | 4 µg/mL (≈ 3.25 µM) | 0.5 µg/mL | 56 µM | 0.25 µg/mL | 2 µg/mL | 4 µg/mL | 0.25 µg/mL | 4 µg/mL (≈ 3.25 µM) | 0.125 µg/mL
